In ChEMBL document CHEMBL5042555, “Development of Myostatin Inhibitory d-Peptides to Enhance the Potency, Increasing Skeletal Muscle Mass in Mice” (ACS Med Chem Lett, 2022):
pIC50: −log10 of the molar value. Activity calls are given as the source filed them. The rule behind the calls is not given here. Non-standard residues stand in square brackets, D forms with d. Residues, ends and D or L forms follow the SMILES beside them. Chg = N[C@H](C(=O)O)C1CCCCC1

Experiments:
[1] = target: T1, Growth/differentiation factor 8 (Homo sapiens, UniProt O14793); assay: Inhibition of myostatin (unknown origin) expressed in HEK293 cells transfected with Smad2/3 responsive reporter plasmid incubated for 4 hrs by dual luciferase reporter gene based assay; assay type: cell-based
T1 sequence (O14793 whole entry): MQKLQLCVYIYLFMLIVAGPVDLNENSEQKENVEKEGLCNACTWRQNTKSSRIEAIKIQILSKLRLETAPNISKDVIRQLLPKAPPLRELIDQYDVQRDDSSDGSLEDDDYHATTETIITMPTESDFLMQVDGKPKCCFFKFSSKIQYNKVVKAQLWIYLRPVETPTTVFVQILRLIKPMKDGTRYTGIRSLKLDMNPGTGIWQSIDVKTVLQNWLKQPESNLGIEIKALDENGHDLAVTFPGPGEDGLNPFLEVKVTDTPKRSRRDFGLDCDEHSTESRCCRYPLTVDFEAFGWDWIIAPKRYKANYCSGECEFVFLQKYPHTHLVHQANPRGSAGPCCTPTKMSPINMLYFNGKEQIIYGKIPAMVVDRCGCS

[2] = In vivo inhibition of myostatin in C57BL/6J mouse assessed as increase in weight of tibialis anterior muscles at 0.75 mM, IM administered for 28 days relative to control; assay type: functional; set-up: scale not given: the % may be the effect or the level left; conditions: time 28 day
How it was run: (§1)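 Wild-type male C57BL/6J mice, 8 weeks old. Single intramuscular injection at day 0: peptide (30 nmol; 0.75 mM in saline, 40 μL) into left tibialis anterior, saline (40 μL) into right TA. TA muscles collected and weighed at day 28, weight normalized to body weight. Increase expressed relative to saline-injected TA (=100%). Mean ± SD, N = 4–5 mice.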

[3] = target: Transforming growth factor beta-1 proprotein (Homo sapiens, UniProt P01137); assay: Inhibition of TGF beta 1 (unknown origin) expressed in HEK293 cells transfected with Smad2/3 responsive reporter plasmid incubated for 4 hrs by dual luciferase reporter gene assay; assay type: cell-based
Transforming growth factor beta-1 proprotein, sequence (P01137 279-390 limits assumed): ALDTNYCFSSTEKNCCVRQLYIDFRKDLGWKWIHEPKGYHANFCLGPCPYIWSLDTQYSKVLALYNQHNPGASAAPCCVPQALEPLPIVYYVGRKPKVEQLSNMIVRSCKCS
How it was run: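 HEK293 cells co-transfected with Smad-responsive firefly luciferase reporter (pGL4.48[luc2P/SBE/Hygro]) and Renilla control (pGL4.74[hRluc/TK]). Cells starved 8 h in serum-free DMEM, then exposed 4 h to TGF-β1 at 2.5 ng/mL (0.1 nM) with or without peptide (0.025–18 or 0.074–54 μM). SB431542 at 5 μM as positive control. Triplicate means ± SD. IC50 from sigmoidal curve fitting.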

[4] = system: Mus musculus; assay: In vivo inhibition of myostatin in C57BL/6J mouse assessed as increase in weight of tibialis anterior muscles normalized with body weight at 0.75 mM, IM administered for 28 days; assay type: functional; conditions: time 28.0 day; how it was run: as §1
[5] = Inhibition of GDF-11 (unknown origin) expressed in HEK293 cells transfected with Smad2/3 responsive reporter plasmid incubated for 4 hrs by dual luciferase reporter gene based assay; conditions: Homo sapiens, HEK293, 4 h
[6] = Inhibition of activin A (unknown origin) expressed in HEK293 cells transfected with Smad2/3 responsive reporter plasmid incubated for 4 hrs by dual luciferase reporter gene assay; conditions: Homo sapiens, HEK293, 4 h

Row | pIC50 [1] | pIC50 [3] | pIC50 [5] | pIC50 [6] | SMILES | Activity [2] | Activity [4]
1 | 6.72 | 5.80 | 6.20 | 6.05 | CC[C@@H](C)[C@@H](NC(=O)[C@@H](CCCNC(=N)N)NC(=O)[C@@H](Cc1c[nH]c2ccccc12)NC(=O)[C@H](NC(=O)[C@@H](CCCCN)NC(=O)[C@H](NC(=O)[C@@H](CCCNC(=N)N)NC(=O)[C@H](NC(=O)[C@@H](Cc1c[nH]c2ccccc12)NC(=O)[C@@H](CCCNC(=N)N)NC(=O)[C@@H](CCCCN)NC(=O)[C@H](NC(=O)[C@@H](CCCNC(=N)N)NC(=O)[C@H](N)CC(C)C)C1CCCCC1)[C@H](C)CC)C1CCCCC1)[C@H](C)CC)C(=O)N[C@H](Cc1ccc(O)cc1)C(=O)N[C@H](Cc1c[nH]c2ccccc12)C(N)=O | 133% | Active
2 | 6.59 | 5.17 | 5.85 | 5.85 | CC[C@H](C)[C@H](NC(=O)[C@H](CCC(N)=O)NC(=O)[C@@H](NC(=O)[C@H](CCCCN)NC(=O)[C@@H](NC(=O)[C@@H](Cc1c[nH]c2ccccc12)NC(=O)[C@H](CCCNC(=N)N)NC(=O)[C@@H](NC(=O)[C@H](Cc1ccc(O)cc1)NC(=O)[C@@H](N)Cc1c[nH]c2ccccc12)[C@@H](C)CC)[C@@H](C)CC)C1CCCCC1)C(=O)N[C@@H](Cc1c[nH]c2ccccc12)C(=O)N[C@@H](CO)C(=O)N[C@@H](CCCCN)C(=O)N[C@H](C(=O)N[C@@H](CCCNC(=N)N)C(=O)N[C@@H](CC(C)C)C(N)=O)C1CCCCC1 (H-WYIR[dW]IK[Chg]QIWSK[Chg]RL-NH2) | 109% | Active
